Data on 30 sequences can be found in the array DNA melting data of Ke et al. (doi:10.1101/2024.01.08.574731).

Series [1] in a line: folding enthalpy; higher = less favourable; fluorescence melt of hairpins on a sequencing array, two-state fit. As to conditions: sodium 0.088 M. Summed up:
(§1)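 Melting temperature and folding enthalpy were obtained by bootstrapped two-state fitting. Fits used Cy3 fluorescence of library hairpins with annealed Cy3 and quencher oligos on a sequenced MiSeq flow cell, imaged in 50 mM Na-HEPES pH 8.0, 25 mM NaCl in 2.5 °C steps up to 60 °C and normalised to pre-quench Cy3 and control constructs. Four replicates were combined by inverse-variance weighting, and fitted temperatures were raised by 9.35 °C to match UV melts.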

A short description of series [2]: melting temperature; fluorescence melt of hairpins on a sequencing array, two-state fit, raised by 9.35 °C to match UV melts. As to conditions: sodium 0.088 M. In short, it runs like this:
as §1

Consider GAATACCGAAAGGTGTTC (((.(((....))).))), for which the folding enthalpy in series [1] is -40.3 kcal/mol. Moreover, the Tm in series [2] turned out to be 51.2 °C.
As for GAATACCGAAAGGTTTTC (((.(((....))).))), the folding enthalpy in series [1] was -25.7 kcal/mol. Besides, in series [2], the Tm was 39.5 °C.
The like results for GAATACGAAAGTACTTC ((((((....))).))) were, in that order, -17 kcal/mol and 30.2 °C.
GAATACGAAAGTAGCTTC ((((((....)))..))): in series [1], the folding enthalpy was -16.4 kcal/mol. For the same sequence, the Tm in series [2] came out at 33.9 °C.
GAATAGCCGAAAGGCTTC (((..(((....)))))): in series [1], the folding enthalpy is -7.5 kcal/mol. The Tm in series [2] came out at 25.5 °C.
The matching figures for GAATAGCGAAAGCTTTC (((.(((....)))))): -11.6 kcal/mol and 33.7 °C.
Regarding GAATAGGGAAACCTGTTC (((.(((....))).))), the folding enthalpy in series [1] is -30.6 kcal/mol. In addition, the Tm in series [2] amounted to 38.2 °C.
On to GAATCACGAAAGTGGTTC (((.(((....))).))), for which, in series [1], the folding enthalpy was -40.3 kcal/mol. The Tm in series [2] was found to be 53.2 °C.
GAATCAGGAAACTGACTC ((.((((....)))).)): in series [1], the folding enthalpy is -17.3 kcal/mol. In addition, in series [2], the Tm worked out at 28.7 °C.
The matching figures for GAATCCCGAAAGGGTTTC (((.(((....))).))): -23.6 kcal/mol and 45.6 °C.
GAATCCGAAAGGAATTC ((((((....))).))): the folding enthalpy in series [1] was -23.6 kcal/mol. Besides, in series [2], the Tm was found to be 39.7 °C.
Consider GAATCCGAAAGGACTTC ((((((....))).))), for which the folding enthalpy in series [1] is -19.4 kcal/mol. Besides, the Tm in series [2] is 35.8 °C.
Take GAATCCGAAAGGATTTC ((((((....))).))): the folding enthalpy in series [1] was -13.8 kcal/mol. Also, in series [2], the Tm was 48.6 °C.
On to GAATCCGGAAACAGATTC (((((.(....).))))), for which, in series [1], the folding enthalpy was -19.5 kcal/mol. For the same sequence, in series [2], the Tm was determined as 31.3 °C.
Turning to GAATCCGGAAACGAATTC ((((.((....)).)))), the folding enthalpy in series [1] is -21.1 kcal/mol. The Tm in series [2] was found to be 34.1 °C.
Regarding GAATCGCGAAAGCGGTTC (((.(((....))).))), the folding enthalpy in series [1] was -30.3 kcal/mol. Also, the Tm in series [2] stood at 61.7 °C.
For the sequence GAATCGGGAAACCAATTC ((((.((....)).)))), the folding enthalpy in series [1] is -16.3 kcal/mol. Besides, in series [2], the Tm was 28.4 °C.
With GAATCGGGAAACCGGTTC (((.(((....))).))), the folding enthalpy in series [1] is -35.8 kcal/mol. Further, the Tm in series [2] was found to be 50.2 °C.
For the sequence GAATCGGGAAACTGATTC (((((.(....).))))), the folding enthalpy in series [1] was -38.9 kcal/mol. For the same sequence, the Tm in series [2] stood at 45.5 °C.
The like results for GAATCTGAAAAGATTC ((((((....)))))) were, in that order, -36.8 kcal/mol and 49.8 °C.
In the case of GAATCTGGAAACAGATTC (((((((....))))))), the folding enthalpy in series [1] was -49.8 kcal/mol. Further, the Tm in series [2] worked out at 55.6 °C.
As to GAATGAGGAAACTCATTC (((((((....))))))), the folding enthalpy in series [1] is -37.3 kcal/mol. Moreover, the Tm in series [2] came out at 52.8 °C.
As to GAATGCGAAAGCACTTC ((((((....))).))), in series [1], the folding enthalpy is -16.2 kcal/mol. In addition, the Tm in series [2] amounted to 40.9 °C.
The matching figures for GAATGCGAAAGCAGGTTC ((((((....)))..))): -8.65 kcal/mol and 30.4 °C.
For the sequence GAATGCGAAAGCAGTTC ((((((....))).))), the folding enthalpy in series [1] was -13.9 kcal/mol. Also, the Tm in series [2] stood at 41.8 °C.
The like results for GAATGGGGAAACCCACTC ((.((((....)))).)) were, in that order, -13.1 kcal/mol and 30 °C.
GAATGTGGAAACATGTTC (((..((....))..))): the folding enthalpy in series [1] was -18.7 kcal/mol. Besides, in series [2], the Tm was 31.4 °C.
The like results for GAATTAGAAATAATTC ((((((....)))))) were, in that order, -18.5 kcal/mol and 33.3 °C.
On to GAATTAGGAAACTAATTC (((((((....))))))), for which the folding enthalpy in series [1] is -38.8 kcal/mol. For the same sequence, the Tm in series [2] came out at 46.9 °C.
Regarding GAATTCCGAAAGGAGTTC (((.(((....))).))), the folding enthalpy in series [1] is -33.6 kcal/mol. Also, in series [2], the Tm came to 49 °C.
